What all share (assay type): functional
In experiment [1] the test system is Hepatocyte. In words: Hepatoprotective activity against D-galactosamine/TNFalpha-induced cell death in mouse hepatocytes assessed cell survival rate at 100 uM administered before 30 mins of TNFalpha challenge measured after 18 hrs by MTT assay. The essentials:
(§1)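 Primary mouse hepatocytes, isolated by collagenase perfusion, were cultured in William's E medium with 10% calf serum, dexamethasone and insulin at 1.5×10^4 cells/well. TNF-α (100 ng/mL) was added 30 min later. Viability was read by MTT after 18 h. Values are mean ± SD, n = 4 (normal and control n = 8), with Student's t-test versus control.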
In general terms: Tetrazolium assays rely on reduction of a dye to a coloured formazan, in cell work by metabolically active cells.

Experiment [2] has as its system Hepatocyte. In words: Hepatoprotective activity in mouse hepatocytes assessed protection against D-galactosamine/TNFalpha-induced cell death at 50 uM administered before 30 mins of TNFalpha challenge measured after 18 hrs. In a few lines:
as §1

For experiment [3], the system named is Hepatocyte. The experiment can be described thus: Hepatoprotective activity in mouse hepatocytes assessed inhibition of D-galactosamine/TNFalpha-induced cell death at 200 uM administered before 30 mins of TNFalpha challenge measured after 18 hrs. In a few lines: as §1
The subject of experiment [4] is Hepatocyte. In words: Hepatoprotective activity in mouse hepatocytes assessed inhibition of D-galactosamine/TNFalpha-induced cell death at 100 uM administered before 30 mins of TNFalpha challenge measured after 18 hrs. In a few lines: as §1
Experiment [5] has as its system Hepatocyte. In words: Hepatoprotective activity in mouse hepatocytes assessed protection against D-galactosamine/TNFalpha-induced cell death at 200 uM administered before 30 mins of TNFalpha challenge measured after 18 hrs. The essentials:
as §1

For experiment [6], the system named is Hepatocyte. The experiment can be described thus: Hepatoprotective activity against D-galactosamine/TNFalpha-induced cell death in mouse hepatocytes assessed cell survival rate at 200 uM administered before 30 mins of TNFalpha challenge measured after 18 hrs by MTT assay. The essentials: as §1
In experiment [7] the test system is Hepatocyte. The experiment can be described thus: Hepatoprotective activity in mouse hepatocytes assessed inhibition of D-galactosamine/TNFalpha-induced cell death at 50 uM administered before 30 mins of TNFalpha challenge measured after 18 hrs. The essentials:
as §1

Experiment [8] has as its system Hepatocyte. In words: Hepatoprotective activity against D-galactosamine/TNFalpha-induced cell death in mouse hepatocytes assessed cell survival rate at 50 uM administered before 30 mins of TNFalpha challenge measured after 18 hrs by MTT assay. The essentials: as §1
For experiment [9], the system named is Hepatocyte. The experiment can be described thus: Hepatoprotective activity in mouse hepatocytes assessed protection against D-galactosamine/TNFalpha-induced cell death at 100 uM administered before 30 mins of TNFalpha challenge measured after 18 hrs. In a few lines:
as §1

Consider `CC1(C)O[C@](C)([C@H]2CC[C@]3(C)[C@@H]2[C@H](O)C[C@@H]2[C@@]4(C)CC[C@H](O)C(C)(C)[C@@H]4[C@@H](O[C@@H]4O[C@H](CO)[C@@H](O)[C@H](O)[C@H]4O)C[C@]23C)CC[C@H]1O` [GINSENOSIDE R10], for which the Survival in the experiment on Hepatocyte [1] came to 38.3%; with Hepatocyte [6], 35.2%; in the experiment on Hepatocyte [8], 41.1%. Also, the Activity in the experiment on Hepatocyte [2] is given as 16%; in the experiment with Hepatocyte [5] it was 7.6%; in the experiment on Hepatocyte [9] it was 12%. Further, the “inhibition (INH)” value in the experiment on Hepatocyte [3] is given as 17.8%; in the experiment with Hepatocyte [4], 28%; in the experiment on Hepatocyte [7], 37.6%.
For `CC(C)=CCC[C@](C)(O[C@@H]1O[C@H](CO)[C@@H](O)[C@H](O)[C@H]1O)[C@H]1CC[C@]2(C)[C@@H]1[C@H](O)C[C@@H]1[C@@]3(C)CC[C@H](O[C@@H]4O[C@H](CO)[C@@H](O)[C@H](O)[C@H]4O[C@@H]4O[C@H](CO)[C@@H](O)[C@H](O)[C@H]4O)C(C)(C)[C@@H]3CC[C@]12C` [GINSENOSIDE RD], the Survival in the experiment on Hepatocyte [1] turned out to be 35.9%; with Hepatocyte [6], 41.8%; in the experiment with Hepatocyte [8], 35.3%. In addition, the Activity in the experiment on Hepatocyte [2] is 7.4%; with Hepatocyte [5] it was 16.8%; with Hepatocyte [9], 8.4%. Besides, the “inhibition (INH)” value in the experiment with Hepatocyte [3] worked out at 39.1%; in the experiment with Hepatocyte [4] it was 19.5%; in the experiment with Hepatocyte [7], 17.5%.
In the case of `CC(C)=CCC[C@](C)(O[C@@H]1O[C@H](CO[C@@H]2O[C@@H](CO)[C@H](O)[C@H]2O)[C@@H](O)[C@H](O)[C@H]1O)[C@H]1CC[C@]2(C)[C@@H]1[C@H](O)C[C@@H]1[C@@]3(C)CC[C@H](O[C@@H]4O[C@H](CO)[C@@H](O)[C@H](O)[C@H]4O[C@@H]4O[C@H](CO)[C@@H](O)[C@H](O)[C@H]4O)C(C)(C)[C@@H]3CC[C@]12C` [GINSENOSIDE RC], the Survival is recorded as 31.4% with Hepatocyte [1], 26.7% in the experiment with Hepatocyte [6] and 32.1% with Hepatocyte [8]. In addition, the Activity in the experiment with Hepatocyte [2] was found to be 3.2%; in the experiment on Hepatocyte [9] it was 1.9%. Moreover, the “inhibition (INH)” value in the experiment with Hepatocyte [3] is recorded as -11.3%; with Hepatocyte [4], 4.4%; in the experiment on Hepatocyte [7], 6.7%.
Regarding `CC(C)=CCC[C@](C)(O[C@@H]1O[C@H](CO[C@@H]2O[C@H](CO)[C@@H](O)[C@H](O)[C@H]2O)[C@@H](O)[C@H](O)[C@H]1O)[C@H]1CC[C@]2(C)[C@@H]1[C@H](O)C[C@@H]1[C@@]3(C)CC[C@H](O[C@@H]4O[C@H](CO)[C@@H](O)[C@H](O)[C@H]4O[C@@H]4O[C@H](CO)[C@@H](O)[C@H](O)[C@H]4O)C(C)(C)[C@@H]3CC[C@]12C` [GINSENOSIDE RB1], the Survival with Hepatocyte [1] came out at 36%; with Hepatocyte [6] it was 39.6%; in the experiment with Hepatocyte [8], 34.4%. Moreover, the results for the Activity with Hepatocyte [2], in the experiment on Hepatocyte [5] and in the experiment on Hepatocyte [9] were 6%, 13.7% and 8.5%, respectively. Moreover, the “inhibition (INH)” value with Hepatocyte [3] is listed as 31.9%; in the experiment on Hepatocyte [4] it was 19.8%; in the experiment on Hepatocyte [7], 14.3%.
In the experiment on Hepatocyte [2], `CO[C@@](C)(CCC=C(C)C)[C@H]1CC[C@]2(C)[C@@H]1[C@H](O)C[C@@H]1[C@@]3(C)CC[C@H](O)C(C)(C)[C@@H]3[C@@H](O[C@@H]3O[C@H](CO)[C@@H](O)[C@H](O)[C@H]3O)C[C@]12C` [GINSENOSIDE RH5] returned an Activity of 13.1%. The results for the “inhibition (INH)” value in the experiment with Hepatocyte [3], in the experiment with Hepatocyte [4] and in the experiment on Hepatocyte [7] were -24%, 27.9% and 23.5%, respectively. Also, the Survival in the experiment on Hepatocyte [8] stood at 36.9%.

Values taken from ChEMBL document CHEMBL1150813, “Triterpene saponins from Vietnamese ginseng (Panax vietnamensis) and their hepatocytoprotective activity” (J Nat Prod, 2001).
